The values that follow come from ChEMBL document CHEMBL2424590, “4-[18F]Fluoro-m-hydroxyphenethylguanidine: a radiopharmaceutical for quantifying regional cardiac sympathetic nerve density with positron emission tomography” (J Med Chem, 2013).

Series [1] in a line: Drug uptake in rhesus macaque monkey adrenal glands 5 to 6 mCi, iv after 90 mins by PET analysis in presence of desipramine. The class given is ADME, organism-based, Macaca mulatta, Adrenal gland. Particulars: in vivo, 1.5 h; call rule not given here.
The test system of series [2] is Rattus norvegicus. The series can be described thus: Biodistribution in Sprague-Dawley rat eyeballs at 20 to 120 uCi, iv after 120 mins by gamma counting analysis. The settings on record: in vivo, 2 h. The class given is ADME, organism-based, Eyeball of camera-type eye. Put shortly: (§1)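 Sprague-Dawley rats (280–330 g), 2 male and 2 female per time point (5, 30, 60, 120 min), under light isoflurane, received a tail-vein bolus of 20–120 μCi tracer in 0.05–0.10 mL isotonic 60 mM sodium phosphate, pH 5.4. Tissues were weighed and gamma-counted. Decay-corrected dpm/g was normalized to injected dpm per kg body weight (%ID·kg/g).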

The subject of series [3] is Liver. The series can be described thus: Biodistribution in Sprague-Dawley rat liver at 20 to 120 uCi, iv after 60 mins by gamma counting analysis. The settings on record: in vivo, 1 h. It is filed as ADME, organism-based. A digest of the protocol: as §1
Another series has as its system Plasma. The series can be described thus: Metabolic stability in rhesus macaque monkey plasma assessed as retention time at 5 to 6 mCi, iv by RP-HPLC analysis. It is filed as ADME, organism-based, Macaca mulatta. Particulars: in vivo. A digest of the protocol:
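Six venous samples (1.5–2.0 mL; typically 1, 2, 4, 10, 30, 60 min) drawn during the monkey PET scan into heparin and centrifuged 1 min at 12000 × g. Plasma deproteinised with HClO₄ (final 0.4 N), spun, neutralised with KOH to pH 7.0–7.5 and filtered twice (0.22 μm). Analysed by reverse-phase HPLC (10% EtOH in 60 mM NaH₂PO₄, pH 5.4, 1.0 mL/min) with NaI(Tl) radiodetection. Decay-corrected intact fraction per sample; T1/2 is the time at which 50% of plasma activity is metabolite.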

Another series has as its system Kidney. The series can be described thus: Biodistribution in Sprague-Dawley rat kidney at 20 to 120 uCi, iv after 60 mins by gamma counting analysis. It is filed as ADME, organism-based. The settings on record: in vivo, 1 h. A digest of the protocol:
as §1

The nature of series [4]: Drug uptake in rhesus macaque monkey myocardium at 0.1 mCi by compartmental modeling analysis. It is filed as ADME, tissue-based, Macaca mulatta. Put shortly: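 Same monkey for all studies. Desipramine (0.010, 0.0316, 0.10 or 1.0 mg/kg; n = 1 each) in 2.0 mL saline infused i.v. over 20 min, with tracer injected 10 min after the infusion ended; 4 control studies. ROIs on myocardium and basal LV blood pool drawn on summed final four frames. Cp(t) derived from Cwb(t) × intact fraction × Cp/Cwb. Ki from compartmental modelling and Kp as Patlak slope, fitted against DMI dose to a variable-slope sigmoidal model.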

The test system of series [5] is Rattus norvegicus. In words: Biodistribution in Sprague-Dawley rat stomach at 20 to 120 uCi, iv after 5 mins by gamma counting analysis. It is filed as ADME, organism-based. Particulars: in vivo. A digest of the protocol:
(§2)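 Male and female rats (2 per sex per time point, 280–330 g) under light isoflurane given tail-vein bolus of 20–120 μCi tracer in 0.05–0.10 mL isotonic 60 mM sodium phosphate, pH 5.4. Tissues sampled at 5, 30, 60 or 120 min, weighed and gamma-counted. Decay-corrected dpm per gram normalised to injected dpm and body weight, given as %ID·kg/g.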

The subject of series [6] is Rattus norvegicus. The series can be described thus: Biodistribution in Sprague-Dawley rat uterus at 20 to 120 uCi, iv after 30 mins by gamma counting analysis. The class given is ADME, organism-based. Particulars: in vivo, 0.5 h. Put shortly: as §2
Series [7] has as its system Rattus norvegicus. The series can be described thus: Biodistribution in Sprague-Dawley rat stomach at 20 to 120 uCi, iv after 60 mins by gamma counting analysis. The class given is ADME, organism-based. Particulars: in vivo, 1 h. Put shortly: as §2
Series [8] relates to Rattus norvegicus. In words: Biodistribution in Sprague-Dawley rat stomach at 20 to 120 uCi, iv after 120 mins by gamma counting analysis. It is filed as ADME, organism-based. The settings on record: in vivo, 2 h. Put shortly: as §2
A further series concerns Lung. The series can be described thus: Biodistribution in Sprague-Dawley rat lung at 20 to 120 uCi, iv after 5 mins by gamma counting analysis. The settings on record: in vivo. It is filed as ADME, organism-based. A digest of the protocol: as §1
Series [9] can be described thus: Half life in rat urinary bladder at 0.5 mCi by PET analysis. The settings on record: in vivo.
Series [10] has as its system Rattus norvegicus. In words: Biodistribution in Sprague-Dawley rat uterus at 20 to 120 uCi, iv after 5 mins by gamma counting analysis. Particulars: in vivo. The class given is ADME, organism-based. Put shortly:
as §2

The next series deals with Pancreas. The series can be described thus: Biodistribution in Sprague-Dawley rat pancreas at 20 to 120 uCi, iv after 5 mins by gamma counting analysis. It is filed as ADME, organism-based. The settings on record: in vivo. A digest of the protocol:
as §1

The subject of the next series is Spleen. In words: Biodistribution in Sprague-Dawley rat spleen at 20 to 120 uCi, iv after 60 mins by gamma counting analysis. Particulars: in vivo, 1 h. The class given is ADME, organism-based. A digest of the protocol:
as §2

The test system of a further series is Bone. In words: Biodistribution in Sprague-Dawley rat bone at 20 to 120 uCi, iv after 120 mins by gamma counting analysis. The settings on record: in vivo, 2 h. It is filed as ADME, organism-based, Bone element. Put shortly: as §1
A short description of series [11]: Drug metabolism in rhesus macaque monkey spinal column assessed as fluorine-18 level at 5 to 6 mCi, iv after 90 mins by transaxial PET analysis. The class given is ADME, organism-based, Macaca mulatta. Particulars: in vivo, 1.5 h.
The test system of series [12] is Liver. In words: Biodistribution in Sprague-Dawley rat liver at 20 to 120 uCi, iv after 120 mins by gamma counting analysis. Particulars: in vivo, 2 h. The class given is ADME, organism-based. Put shortly: as §1
Series [13] relates to Liver. The series can be described thus: Biodistribution in Sprague-Dawley rat liver at 20 to 120 uCi, iv after 30 mins by gamma counting analysis. The class given is ADME, organism-based. The settings on record: in vivo, 0.5 h. Put shortly: as §1

Turning to `N=C(N)NCCc1ccc([18F])c(O)c1`, the Drug uptake entry in [1] is on record as “Not Active”; in the series with Rattus norvegicus [2], 0.026 %IDKg/g; with Liver [3], 0.35 %IDKg/g; in the series on Kidney it was 0.186 %IDKg/g; in the series on Rattus norvegicus [5] it was 0.116 %IDKg/g; in the series with Rattus norvegicus [6] it was 0.155 %IDKg/g. In addition, the Drug uptake with Rattus norvegicus [7] came out at 0.115 %IDKg/g; with Rattus norvegicus [8], 0.089 %IDKg/g; in the series with Lung, 0.267 %IDKg/g; in the series on Rattus norvegicus [10], 0.268 %IDKg/g; in the series with Pancreas it was 0.137 %IDKg/g; in the series with Spleen it was 0.253 %IDKg/g. In addition, the Drug uptake with Bone amounted to 0.016 % ID/g; with Liver [12], 0.233 %IDKg/g; in the series on Liver [13] it was 0.406 %IDKg/g. In addition, in the series with Plasma, the Retention_time came to 11.4 min. In series [4], the Ki worked out at 0.341 mL/min/g. In series [9], this compound displayed a t1/2 of 12 min. The Drug metabolism entry in series [11] was “Active”.
